Data: ChEMBL document CHEMBL4261652, “Modifying aroylhydrazone prochelators for hydrolytic stability and improved cytoprotection against oxidative stress” (Bioorg Med Chem, 2018)
Calls of active or inactive are those of the source. The calls are words filed in the database; no cut-off is given here.

Columns and labels:
ARPE-19 [1] = assay: Cytotoxicity against human ARPE19 cells assessed as reduction in cell viability at 100 uM after 72 hrs by CellTiter-Blue assay; format: cell-based; settings: arpe-19, 72 h
Procedure, shortened: (§1)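 Confluent ARPE-19 monolayers washed three times with MEM, then exposed 72 h to compound at 5–100 μM in MEM containing up to 1% DMSO; viability by CellTiter-Blue; triplicate runs, standard deviations.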

ARPE-19 [2] = assay: Cytoprotective activity against paraquat-induced oxidative stress in human ARPE19 cells pretreated for 5 hrs followed by paraquat-stimulation and measured after 48 hrs by CellTiter-Blue assay; format: functional, cell-based
[3] = Cytotoxicity against rat H9c2 cells after 72 hrs by neutral red uptake assay; format: cell-based; settings: read-out: TC50
ARPE-19 [4] = assay: Cytoprotective activity against paraquat-induced oxidative stress in human ARPE19 cells assessed as cell viability restoration at 100 uM after 48 hrs relative to control; format: functional
Procedure, shortened: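 ARPE-19 cells were grown to confluence in 1:1 DMEM/F12 with 10% FBS at 37 °C and 5% CO2, then washed with MEM. Cells were co-incubated in MEM with 10 mM paraquat plus compound for 48 h, with no pre-incubation step. Viability was read by CellTiter-Blue and expressed as % of the untreated MEM-only control. Triplicate runs, SD.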

ARPE-19 [5] = assay: Cytotoxicity against human ARPE19 cells up to 100 uM after 24 hrs by CellTiter-Blue assay; format: cell-based; settings: arpe-19, 24 h
[6] = Iron chelating activity of the compound assessed as recovery of calcein fluorescence from calcein-Fe3+ complex by measuring iron binding constant at 4 uM measured after 2 hrs by fluorescence assay
Procedure, shortened: (§2)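 Compound at 100 μM in PBS pH 7.4, prepared fresh, either used directly or first incubated 12 h with 5 mM H2O2. Then brought to 4 μM with 2 μM Fe3+-calcein (preformed 4 h from ferric ammonium citrate and calcein) in PBS, equilibrated 2 h at 25 °C; emission read 485/535 nm, as percent of free calcein; n = 3.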

[7] = Iron chelating activity of the compound assessed as recovery of calcein fluorescence from calcein-Fe3+ complex at 4 uM preincubated with H2O2 for 12 hrs followed by addition to calcein-Fe3+ complex measured after 2 hrs by fluorescence assay relative to control; procedure, shortened: as §2
[8] = Solubility of the compound in aqueous buffer at >50 uM; format: physicochemical
ARPE-19 [9] = assay: Cytoprotective activity against H2O2-induced oxidative stress in human ARPE19 cells at 25 to 50 uM pretreated for 5 hrs followed by H2O2-stimulation and measured after 19 hrs by CellTiter-Blue assay; format: functional, cell-based
Procedure, shortened: (§3)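 ARPE-19 cells grown to confluence in 1:1 DMEM/F12 with 10% FBS, 37 °C, 5% CO2; washed with MEM, pre-treated 5 h with compound, then H2O2 added to 200 μM final; viability read 19 h later by CellTiter-Blue, as percent of untreated control; triplicate runs, mean ± SD.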

ARPE-19 [10] = assay: Cytoprotective activity against paraquat-induced oxidative stress in human ARPE19 cells up to 100 uM pretreated for 5 hrs followed by paraquat-stimulation and measured after 48 hrs by CellTiter-Blue assay; format: functional, cell-based
ARPE-19 [11] = assay: Cytoprotective activity against H2O2-induced oxidative stress in human ARPE19 cells up to 100 uM pretreated for 5 hrs followed by H2O2-stimulation and measured after 19 hrs by CellTiter-Blue assay; format: functional, cell-based; procedure, shortened: as §3
[12] = Iron chelating activity of the compound assessed as recovery of calcein fluorescence from calcein-Fe3+ complex by measuring iron binding constant at 4 uM preincubated with H2O2 for 12 hrs followed by addition to calcein-Fe3+ complex measured after 2 hrs by fluorescence assay; procedure, shortened: as §2
[13] = Hydrolytic stability in pH 7.4 PBS buffer at 100 uM by UV-Vis spectrophotometric analysis; format: physicochemical; settings: pH 7.4, 100 µM, TDE = time-dependent effect
Procedure, shortened: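 UV-Vis monitoring of prochelator in PBS pH 7.4 at 1-min intervals over 30 min in 1-cm quartz cuvettes; hydrazide plus aldehyde (100 μM each) mixtures followed as reference.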

[14] = Hydrolytic stability in PBS of pH 7.4 assessed as equilibrium constant for hydrolytic product formation after 1 hr measured at 1 min intervals over 30 mins by UV-Vis spectrophotometric analysis; format: physicochemical; settings: buffer, pH 7.4, 1 h
Procedure, shortened: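 K measured by UV-Vis on equilibrated prochelator solutions in PBS pH 7.4 at several starting concentrations. Absorbances at 263 and 321 nm, with extinction coefficients from linear calibration plots, gave equilibrium concentrations of prochelator, hydrazide and aldehyde; K = [INH][FBA]/[prochelator].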

[15] = Hydrolytic stability of compound in D2O/5% DMSO-d6 solvent at 200 uM after 1 hr by 1H-NMR spectroscopy; format: physicochemical; settings: read-out: Stability
[16] = Hydrolytic stability of compound in D2O/2% DMSO-d6 solvent at 200 uM preincubated for 1 hr followed by H2O2 addition measured after 24 hrs by 1H-NMR spectroscopy; format: physicochemical; settings: D2O/2% DMSO-d6 with H2O2 added; read-out: Stability
ARPE-19 [17] = assay: Cytoprotective activity against H2O2-induced oxidative stress in human ARPE19 cells at 25 uM pretreated for 5 hrs followed by H2O2-stimulation and measured after 19 hrs by CellTiter-Blue assay; format: functional, cell-based; procedure, shortened: as §3
ARPE-19 [18] = assay: Cytotoxicity against human ARPE19 cells up to 100 uM after 72 hrs by CellTiter-Blue assay; format: cell-based; settings: arpe-19, 72 h; procedure, shortened: as §1
[19] = Hydrolytic stability of compound in D2O/5% DMSO-d6 solvent at 500 uM after 1 hr by 1H-NMR spectroscopy; format: physicochemical
Procedure, shortened: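 1H NMR in D2O: prochelator at 500 μM with 5% DMSO-d6, or at 200 μM with 2% DMSO-d6, equilibrated 1 h before spectra; activation by H2O2 added to 25 mM final (10 mM in the 200 μM case), reacting 12 h; aromatic peaks integrated.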

ARPE-19 [20] = assay: Cytotoxicity against human ARPE19 cells up to 100 uM over 72 hrs by CellTiter-Blue assay; format: cell-based; settings: arpe-19, 72 h; procedure, shortened: as §1
ARPE-19 [21] = assay: Cytoprotective activity against paraquat-induced oxidative stress in human ARPE19 cells assessed as cell viability at 100 uM pretreated for 5 hrs followed by paraquat-stimulation and measured after 48 hrs by CellTiter-Blue assay; format: functional; settings: read-out: Activity
[22] = Hydrolytic stability of compound in D2O/5% DMSO-d6 solvent at 500 uM preincubated for 1 hr followed by H2O2 addition measured after 24 hrs by 1H-NMR spectroscopy; format: physicochemical; settings: D2O/5% DMSO-d6 with H2O2 added; read-out: Stability
[23] = Hydrolytic stability in PBS of pH 7.4 at 50 uM after 1 hr by UV-Vis spectrophotometric analysis; format: physicochemical; settings: buffer, pH 7.4, 1 h

Activity [6] | Activity [7] | SMILES | Activity (ARPE-19 [5]) | further results
– | – | C/C(=N\NC(=O)c1ccncc1)c1ccccc1OCc1ccc(B2OC(C)(C)C(C)(C)O2)cc1 | – | Activity (ARPE-19 [1]): 25%; Activity (ARPE-19 [2]): Dose-dependent effect; CC50 at 72 h [3]: 37.1 µM; Activity (ARPE-19 [4]): 40%
inactive | inactive | O=C(N/N=C/c1ccc(Cl)cc1B(O)O)c1ccncc1 | Non-Toxic | –
– | – | COc1ccc(/C=N/NC(=O)c2ccncc2)c(O)c1 | – | solubility [8]: Insoluble
inactive | inactive | CC1(C)OB(c2ccccc2/C=N/NC(=S)Nc2ccccc2)OC1(C)C | Non-Toxic | Activity (ARPE-19 [9]): Active; Activity (ARPE-19 [10]): inactive
> 90% | – | COc1ccc(O)c(/C=N/NC(=O)c2ccncc2)c1 | Non-Toxic | –
inactive | inactive | COc1ccc(/C=N/NC(=O)c2cccnc2)c(B2OC(C)(C)C(C)(C)O2)c1 | Non-Toxic | –
inactive | inactive | CNC(=S)N/N=C/c1ccccc1B1OC(C)(C)C(C)(C)O1 | Non-Toxic | Activity (ARPE-19 [11]): inactive
> 90% | – | O=C(N/N=C/c1ccccc1O)c1ccncc1 [SALINAZID] | Non-Toxic | log(activity) [12]: -23
inactive | 75% | CC1(C)OB(c2cc3c(cc2/C=N/NC(=O)c2ccncc2)OCO3)OC1(C)C | Non-Toxic | Stability [13]: Tde; K [14]: 8 ×10⁻⁶ M; Activity (ARPE-19 [2]): Dose-dependent effect; remaining at 1 h, 200 µM [15]: 80%; remaining at 24 h, 200 µM [16]: 45%; Activity (ARPE-19 [17]): Active; Activity (ARPE-19 [18]): Non-Toxic
inactive | 50% | CC1(C)OB(c2ccccc2/C=N/NC(=O)c2ccncc2)OC1(C)C | Non-Toxic | Activity (ARPE-19 [9]): Active; K [14]: 1.5 ×10⁻⁵ M; Activity (ARPE-19 [10]): inactive; Activity (ARPE-19 [18]): Non-Toxic
> 90% | – | COc1ccc(/C=N/NC(=O)c2cccnc2)c(O)c1 | Non-Toxic | –
inactive | inactive | COc1ccc(/C=N/NC(=O)c2ccncc2)cc1B1OC(C)(C)C(C)(C)O1 | Non-Toxic | Stability ([19]; 1 h, 500 µM): Stable; Activity (ARPE-19 [10]): inactive; Activity (ARPE-19 [11]): inactive; Stability [23]: Stable
inactive | – | Oc1ccccc1/C=N/NC(=S)Nc1ccccc1 | Non-Toxic | –
inactive | – | CNC(=S)N/N=C/c1ccccc1O | Non-Toxic | Activity (ARPE-19 [11]): inactive

SMILES | Activity [6] | Activity [7] | Activity (ARPE-19 [5]) | further results
COc1ccc(B2OC(C)(C)C(C)(C)O2)c(/C=N/NC(=O)c2ccncc2)c1 | inactive | 60% | Non-Toxic | Stability [13]: Tde; remaining at 1 h, 500 µM ([19]; D2O/5% DMSO-d6, read-out: Stability): 85%; Activity (ARPE-19 [1]): 20%; K [14]: 1.1 ×10⁻⁵ M; Activity (ARPE-19 [20]): Toxic; Activity (ARPE-19 [17]): Active; viability at 100 µM (ARPE-19 [21]): 30%; remaining at 24 h, 500 µM [22]: 67%
